Source: ChEMBL document CHEMBL1641445, “Synthesis, antiprotozoal, antimicrobial, β-hematin inhibition, cytotoxicity and methemoglobin (MetHb) formation activities of bis(8-aminoquinolines)” (Bioorg Med Chem, 2011)
The source made the active and inactive calls. No cut-off for these calls is given here.

Experiments:
[1] = test system: Candida albicans; test: Antifungal activity against Candida albicans ATCC 90028 at 20 ug/ml; assay type: functional, organism-based
[2] = test system: Nakaseomyces glabratus; test: Antifungal activity against Candida glabrata at 20 ug/ml; assay type: functional, organism-based
[3] = test system: Staphylococcus aureus; test: Antibacterial activity against methicillin-resistant Staphylococcus aureus ATCC 43300 at 20 ug/ml by CLSI method; assay type: functional, organism-based
Method in brief: (§1)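 Broth dilution method (NCCLS M7-A5). […] MIC is the lowest concentration allowing no detectable growth. MBC is the lowest concentration killing the organism. Highest test concentration was 20 µg/mL.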

[4] = test system: Mycobacterium intracellulare; test: Antibacterial activity against Mycobacterium intracellular ATCC 23068 at 20 ug/ml by CLSI method; assay type: functional, organism-based
[5] = test system: Pichia kudriavzevii; test: Antifungal activity against Candida krusei at 20 ug/ml; assay type: functional, organism-based
[6] = test system: Aspergillus fumigatus; test: Antifungal activity against Aspergillus fumigatus ATCC 90906 at 20 ug/ml; assay type: functional, organism-based
[7] = test system: Plasmodium berghei; test: Antimalarial activity against Plasmodium berghei infected in mouse assessed as complete elimination of malaria parasites from animals at 100 mg/kg, po qd for 4 days measured up to 60 days; assay type: functional, organism-based; parameters: dose 100 mg/kg
Method in brief: (§2)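 Rodent P. berghei (sensitive strain) blood-schizontocidal model, 6 mice per group. Compounds were given orally once daily for 4 days at 10, 25, 50 or 100 mg/kg/day. Cure meant complete parasite elimination with survival to day D+60.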

[8] = test system: Leishmania donovani; test: Antileishmanial activity against promastigotes of Leishmania donovani by alamar blue assay; assay type: functional, organism-based; conditions: for IC50: read-out: IC50
[9] = Hematotoxicity against RBC assessed as formation of methemoglobin at 20 ug/ml relative to control; assay type: cell-based; conditions: erythrocyte
Method in brief: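 Metabolism-linked methemoglobin toxicity in vitro. Percent MetHb formation was determined at 20 µg/mL of compound relative to vehicle control.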

[10] = Inhibition of beta-hematin formation; assay type: functional
[11] = test system: Vero; test: Cytotoxicity against african green monkey Vero cells up to 10 ug/ml by neutral red assay; assay type: cell-based; conditions: chlorocebus sabaeus
Method in brief: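 Vero (monkey kidney) cells were exposed up to a highest concentration of 10 µg/mL. Viability was read by neutral red uptake.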

[12] = test system: Plasmodium berghei; test: Antimalarial activity against Plasmodium berghei infected in mouse assessed as negative parasitemia level at 10 mg/kg, po qd for 4 days measured up to 7 days; assay type: functional, organism-based; parameters: dose 10 mg/kg
Method in brief: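 Mice infected with P. berghei (sensitive strain), 6 per group, dosed orally at 10–100 mg/kg/day × 4. Suppression meant negative parasitemia in all treated animals up to D+7. Survivors were counted at D+60.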

[13] = test system: Cryptococcus neoformans; test: Antifungal activity against Cryptococcus neoformans ATCC 90113; assay type: functional, organism-based
[14] = test system: Staphylococcus aureus; test: Antibacterial activity against methicillin-resistant Staphylococcus aureus ATCC 43300 by CLSI method; assay type: functional, organism-based; method in brief: as §1
[15] = test system: Candida albicans; test: Antifungal activity against Candida albicans ATCC 90028; assay type: functional, organism-based
[16] = test system: Mycobacterium intracellulare; test: Antibacterial activity against Mycobacterium intracellular ATCC 23068 by CLSI method; assay type: functional, organism-based
[17] = test system: Plasmodium falciparum; test: Antimalarial activity against chloroquine-sensitive Plasmodium falciparum D6 by LDH assay; assay type: functional, organism-based
Method in brief: (§3)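 Antiplasmodial activity was measured in vitro against P. falciparum blood-stage cultures. Read-out was parasite lactate dehydrogenase (LDH) activity, with IC50 values expressed in µg/mL. The same protocol was used for the D6 and W2 strains.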

[18] = test system: Plasmodium falciparum; test: Antimalarial activity against chloroquine-resistant Plasmodium falciparum W2 by LDH assay; assay type: functional, organism-based; conditions: Plasmodium falciparum, W2; read-out: IC50; method in brief: as §3
[19] = test system: Plasmodium berghei; test: Antimalarial activity against Plasmodium berghei infected in mouse assessed as complete elimination of malaria parasites from animals at 50 mg/kg, po qd for 4 days measured up to 60 days; assay type: functional, organism-based; parameters: dose 50 mg/kg; method in brief: as §2
[20] = Plasmodium falciparum, D6, read-out: IC50

Compound	MFC [1]	MIC [1]	Activity [2]	MBC [3]	MBC [4]	MIC [4]	Activity [5]	Activity [6]	Activity [7]	Methemoglobin formation [9] [%]	IC50 [10] [µM]	Activity [11]	IC50 [13] [µg/mL]	MIC [13] [µg/mL]	IC50 [14] [µg/mL]	MIC [14] [µg/mL]	IC90 ([8]; Leishmania donovani) [µg/mL]	IC50 ([8]; Leishmania donovani) [µg/mL]	IC50 [16] [µg/mL]	IC50 [17, 20] [µg/mL]	other results
COc1cc(NC(C)CCCNC(=O)NC(CCCN)C(=O)NCCCC(C)Nc2cc(OC)cc3cccnc23)c2ncccc2c1 (single isomer, unassigned; 40)	inactive	inactive	inactive	inactive	inactive	inactive	inactive	inactive	–	–	–	–	–	–	–	–	–	–	–	–	–
COc1cc(NC(C)CCCN)c2ncccc2c1 (configuration not stated) [PRIMAQUINE]	–	–	–	–	–	–	–	–	inactive	10	> 1000	Non-toxic	–	–	–	–	–	–	–	–	IC90 [8]: inactive; Activity [12]: inactive
COc1cc(NC(C)CCCNC(=O)N[C@H](CCCCN)C(=O)NCCCC(C)Nc2cc(OC)cc3cccnc23)c2ncccc2c1.Cl (some centres not stated)	inactive	inactive	inactive	inactive	inactive	inactive	inactive	inactive	–	2.8	162	Non-toxic	10	20	10	20	36	18.5	–	–	MFC [13]: 20 µg/mL; IC50 [1]: Not Active; IC50 [4]: Not Active
COc1cc(NC(C)CCCNC(=O)NC(CCCN)C(=O)NCCCC(C)Nc2cc(OC)cc3cccnc23)c2ncccc2c1 (single isomer, unassigned; 37)	inactive	inactive	inactive	–	–	–	inactive	inactive	inactive	–	–	–	–	–	–	–	–	–	–	–	–
COc1cc(NC(C)CCCNC(=O)N[C@@H](CCCN)C(=O)NCCCC(C)Nc2cc(OC)cc3ccc(C(C)(C)C)nc23)c2nc(C(C)(C)C)ccc2c1.Cl (some centres not stated)	inactive	inactive	inactive	–	inactive	–	inactive	inactive	–	0.2	152	Non-toxic	15	20	6.5	20	33	18	15	4	IC50 [15]: 15 µg/mL; MBC [14]: 20 µg/mL
COc1cc(NC(C)CCCNC(=O)C[C@H](N)C(=O)NCCCC(C)Nc2cc(OC)cc3cccnc23)c2ncccc2c1.Cl (some centres not stated)	inactive	inactive	inactive	inactive	inactive	inactive	inactive	inactive	–	5.4	185	Non-toxic	7.5	10	15	20	30	–	20	4.76	MFC [13]: 10 µg/mL; IC50 [1]: Not Active; IC50 [18]: 3.8 µg/mL
COc1cc(NC(C)CCCNC(=O)CC[C@H](N)C(=O)NCCCC(C)Nc2cc(OC)cc3ccc(C(C)(C)C)nc23)c2nc(C(C)(C)C)ccc2c1.Cl (some centres not stated)	–	–	–	–	inactive	inactive	–	–	inactive	3.3	> 1000	Non-toxic	–	–	8.5	20	10.7	3.9	–	4.7	IC50 [4]: Not Active; MBC [14]: 20 µg/mL; IC50 [18]: 2.3 µg/mL
COc1cc(NC(C)CCCNC(=O)C[C@@H](N)C(=O)NCCCC(C)Nc2cc(OC)cc3cccnc23)c2ncccc2c1.Cl (some centres not stated)	–	–	–	inactive	inactive	–	–	–	–	7.25	120	Non-toxic	–	–	15	–	31	11.5	15	3.3	MIC [3]: inactive; MIC [16]: 20 µg/mL
COc1cc(NC(C)CCCNCC(=O)NCCCC(C)Nc2cc(OC)cc3ccc(C(C)(C)C)nc23)c2nc(C(C)(C)C)ccc2c1.Cl.Cl (configuration not stated)	–	–	–	inactive	inactive	inactive	–	–	–	1.1	75	Non-toxic	–	–	15	20	7.8	2.9	15	1.5	IC50 [18]: 1.3 µg/mL
CCCCCOc1c(OC)cc(NC(C)CCCNC(=O)NCCCC(C)Nc2cc(OC)c(OCCCCC)c3c(CC)ccnc23)c2nccc(CC)c12.Cl.Cl (configuration not stated)	–	–	–	inactive	inactive	inactive	–	–	–	4.7	80	Non-toxic	–	–	8.5	20	7	3.5	–	1.7	IC50 [4]: Not Active; IC50 [18]: 1.3 µg/mL
COc1cc(NC(C)CCCNC(=O)NC(CCCNC(=N)N)C(=O)NCCCC(C)Nc2cc(OC)cc3cccnc23)c2ncccc2c1 (single isomer, unassigned; 36)	inactive	inactive	inactive	–	–	–	inactive	inactive	Active	–	–	–	–	–	–	–	–	–	–	–	Activity [19]: inactive
COc1cc(NC(C)CCCNC(=O)C[C@H](N)C(=O)NCCCC(C)Nc2cc(OC)cc3ccc(C(C)(C)C)nc23)c2nc(C(C)(C)C)ccc2c1.Cl (some centres not stated)	inactive	inactive	inactive	–	inactive	inactive	inactive	inactive	inactive	1.55	140	Non-toxic	10	20	6.5	–	33	15	–	–	MFC [13]: 20 µg/mL; IC50 [1]: Not Active; IC50 [4]: Not Active; MBC [14]: 20 µg/mL; IC50 [17]: Not Active
CCCCCOc1c(OC)cc(NC(C)CCCNC(=S)NCCCC(C)Nc2cc(OC)c(OCCCCC)c3c(CC)ccnc23)c2nccc(CC)c12.Cl.Cl (configuration not stated)	inactive	–	inactive	–	inactive	–	inactive	inactive	–	1.7	> 1000	Non-toxic	10	20	3.5	5	–	40	15	–	MFC [13]: 20 µg/mL; IC50 [15]: 10 µg/mL; MIC [15]: 20 µg/mL; MBC [14]: 10 µg/mL; IC90 [8]: inactive; MIC [16]: 20 µg/mL; IC50 [18]: 4.76 µg/mL; IC50 [17]: Not Active
